In brackets after ≈: the same amount, converted by molar mass. Like-named read-outs stand apart in the source and are kept apart here.
Key:
IMP-1 [1] = biological target: T1, IMP-1 (Serratia marcescens, UniProt P52699); test: Steady-state hydrolysis kinetics and UV difference spectra with purified IMP-1; assay type: biochemical; conditions: for hydrolysis monitored by UV difference spectroscopy: IMP-1, 200 : 1 S : E ratio, 220 nm to 300 nm
NDM-1 [2] = biological target: T2, NDM-1 (Klebsiella pneumoniae, UniProt C7C422); test: Steady-state hydrolysis kinetics and UV difference spectra with purified NDM-1; assay type: biochemical; conditions: for hydrolysis monitored by UV difference spectroscopy: NDM-1, 200 : 1 S : E ratio, 220 nm to 300 nm; for K M: substrate hydrolysis by NDM-1, 30 °C, 10 mM HEPES, 200 mM NaCl pH 7.5, 20 μM ZnSO4
VIM-2 [3] = biological target: T3, VIM-2 (Escherichia coli, UniProt Q5U7L7); test: Steady-state hydrolysis kinetics and UV difference spectra with purified VIM-2; conditions: for hydrolysis monitored by UV difference spectroscopy: VIM-2, 200 : 1 S : E ratio, 220 nm to 300 nm
VIM-2 [4] = biological target: T3, VIM-2; conditions: CAZ hydrolysis by VIM-2, cited from earlier work
NDM-5 [5] = biological target: T4, NDM-5 (Klebsiella pneumoniae, UniProt C7C422, M154L/V88L); conditions: CAZ hydrolysis by NDM-5; cited from earlier work
IMP-1 [6] = biological target: T1, IMP-1; conditions: CAZ hydrolysis by IMP-1; cited from earlier work
E. coli (blaNDM-5) = conditions: clinical E. coli before ten-fold increase in blaNDM-5 copy number; cited from earlier work
VIM-2 [7] = biological target: T3, VIM-2; test: Inhibition of nitrocefin hydrolysis by VIM-2; assay type: biochemical; conditions: 2 nM VIM-2, 5 min preincubation at 30 °C, 50 μM nitrocefin
In short: (§1)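 Recombinant MBL lacking its signal peptide, made in E. coli BL21(DE3) as His-tagged protein, Ni-affinity purified and TEV-cleaved (>95% pure). 2 nM enzyme preincubated 5 min at 30 °C with varied test compound, or its NDM-1 hydrolysis product, or none. Buffer: 10 mM HEPES, 200 mM NaCl pH 7.5, 20 μM ZnSO4. Nitrocefin 50 μM final; initial rates at 495 nm over 300 s. IC50 curves fitted; triplicate.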

[8] = test system: E. coli DH10B cells harboring the pMBLe blaNDM-1 plasmid; test: Broth microdilution MIC in ID-CAMHB, E. coli producing NDM-1; assay type: cell-based
In short: (§2)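 Broth microdilution per CLSI in iron-depleted cation-adjusted Mueller–Hinton broth. DH10B carries the MBL gene on pMBLe with its native signal peptide under an IPTG-inducible promoter; inoculum in broth with 0–200 μM IPTG, final 5 × 10^5 CFU mL−1. Incubation 37 °C, 18 h; mode of three independent experiments. Enzyme levels by anti-strep-tag II immunoblot of drug-free growth wells, DnaK loading control.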

[9] = test system: E. coli DH10B cells harboring the pMBLe blaIMP-1 plasmid; test: Broth microdilution MIC in ID-CAMHB, E. coli producing IMP-1; assay type: cell-based; conditions: Escherichia coli, higher levels of IMP-1 (IPTG-induced)
In short: as §2

IMP-1 [10] = biological target: T1, IMP-1; test: Inhibition of nitrocefin hydrolysis by IMP-1; assay type: biochemical; conditions: 2 nM IMP-1, 5 min preincubation at 30 °C, 50 μM nitrocefin
In short: as §1

NDM-5 [11] = biological target: T4, NDM-5; test: Steady-state hydrolysis kinetics with purified NDM-5; assay type: biochemical; conditions: FDC hydrolysis by NDM-5, 30 °C, pH 7.5
In short: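 Purified enzyme in 10 mM HEPES, 200 mM NaCl pH 7.5 with 20 μM ZnSO4, at 30 °C. Initial velocities of substrate hydrolysis followed at 259 nm, Δε259 = −9430 M−1 cm−1, 0.1 cm path cuvette. kcat and KM derived from these initial-rate measurements.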

NDM-1 [12] = biological target: T2, NDM-1; test: Inhibition of nitrocefin hydrolysis by NDM-1; assay type: biochemical; conditions: 2 nM NDM-1, 5 min preincubation at 30 °C, 50 μM nitrocefin
In short: as §1

SMILES: CC(C)(O/N=C(\C(=O)N[C@@H]1C(=O)N2C(C(=O)[O-])=C(C[n+]3ccccc3)CS[C@H]12)c1csc(N)n1)C(=O)O [CAZ, ceftazidime]
- hydrolysis monitored by UV difference spectroscopy (IMP-1 [1]): can turnover
- hydrolysis monitored by UV difference spectroscopy (NDM-1 [2]): can turnover
- K M (NDM-1 [2]): 45 ± 12 µM
- hydrolysis monitored by UV difference spectroscopy (VIM-2 [3]): can turnover
- k cat /K M (VIM-2 [4]): 50000 M⁻¹ s⁻¹
- K M (VIM-2 [4]; standard deviations <10%): 72 µM
- k cat (VIM-2 [4]; standard deviations <10%): 3.6 s⁻¹
- K M (NDM-5 [5]): 86 ± 11 µM
- k cat (NDM-5 [5]): 15 s⁻¹
- k cat /K M (NDM-5 [5]): 180000 M⁻¹ s⁻¹
- K M (IMP-1 [6]): 44 ± 3 µM
- k cat (IMP-1 [6]): 8 ± 1 s⁻¹
- k cat /K M (IMP-1 [6]): 180000 M⁻¹ s⁻¹

SMILES: CC(C)(O/N=C(\C(=O)N[C@@H]1C(=O)N2C(C(=O)[O-])=C(C[N+]3(CCNC(=O)c4ccc(O)c(O)c4Cl)CCCC3)CS[C@H]12)c1csc(N)n1)C(=O)O [FDC, cefiderocol]
- MIC (E. coli (blaNDM-5)): 2 µg/mL (≈ 2.66 µM)
- K M (IMP-1 [1]; FDC hydrolysis by IMP-1, 30 °C, pH 7.5): 300 ± 120 µM
- hydrolysis monitored by UV difference spectroscopy (IMP-1 [1]): negligible activity
- inhibition of nitrocefin hydrolysis activity (VIM-2 [7]): inhibited
- hydrolysis monitored by UV difference spectroscopy (NDM-1 [2]): efficiently hydrolyzes
- K M (NDM-1 [2]): 443 ± 59 µM
- K M (VIM-2 [3]; FDC hydrolysis by VIM-2, 30 °C, pH 7.5): 250 ± 80 µM
- hydrolysis monitored by UV difference spectroscopy (VIM-2 [3]): negligible activity
- increase in MIC values ([8]; E. coli laboratory strain, NDM-1 overproduction vs basal level): 16 fold
- MIC ([8]; Escherichia coli, ID-CAMHB, higher levels of NDM-1 (IPTG-induced)): 0.5 µg/mL (≈ 0.665 µM)
- MIC [9]: 0.06 µg/mL (≈ 0.0798 µM)
- inhibition of nitrocefin hydrolysis activity (IMP-1 [10]): inhibited
- K M (NDM-5 [11]): 405 ± 40 µM
- k cat (NDM-5 [11]): 75 ± 3 s⁻¹
- inhibition of nitrocefin hydrolysis activity (NDM-1 [12]): largely unperturbed

From PMC12152739 (Chemical Science, 2025)
